Reference: ChEMBL document CHEMBL2150985, “Synthesis and antioxidant activity of 1,3,4-oxadiazole tagged thieno[2,3-d]pyrimidine derivatives” (Eur J Med Chem, 2012)
Values after ≈ are worked out from the molar mass of the structure shown.

Key:
Type in all cases: functional
[1] = Antioxidant activity assessed as inhibition of H2O2 radical scavenging activity at 100 ug/mL by spectrophotometric analysis relative to control
Procedure, shortened: (§1)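 H2O2 (40 mM) prepared in phosphate buffer, pH 7.4. Compounds at […] in phosphate buffer were added to the H2O2 solution. Absorbance of the mixture was read at 230 nm, and percent H2O2 scavenging was calculated.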

[2] = Antioxidant activity assessed as inhibition of nitric oxide free radical production at 50 ug/mL after 150 mins by Griess method relative to control
Procedure, shortened: (§2)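 NO generated from sodium nitroprusside (10 mM) in 0.2 M phosphate buffered saline, pH 7.4, with compound at […]. Incubated 150 min at 25 °C. An aliquot was mixed 1:1 with Griess reagent (1% sulfanilamide, 2% H3PO4, 0.1% naphthylethylenediamine dihydrochloride).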

[3] = system: Radical scavenging activity; assay: Antioxidant activity assessed as inhibition of DPPH free radical production after 30 mins by spectrophotometric analysis
Procedure, shortened: (§3)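 Test compound in methanol added to 0.004% (w/v) methanolic DPPH at a 1:4 volume ratio. Incubated 30 min at room temperature. Absorbance read against blank at 517 nm.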

[4] = Antioxidant activity assessed as inhibition of nitric oxide free radical production after 150 mins by Griess method; procedure, shortened: as §2
[5] = Antioxidant activity assessed as inhibition of H2O2 radical scavenging activity by spectrophotometric analysis; procedure, shortened: as §1
[6] = Antioxidant activity assessed as inhibition of nitric oxide free radical production at 25 ug/mL after 150 mins by Griess method relative to control; procedure, shortened: as §2
[7] = Antioxidant activity assessed as inhibition of H2O2 radical scavenging activity at 25 ug/mL by spectrophotometric analysis relative to control; procedure, shortened: as §1
[8] = Antioxidant activity assessed as inhibition of nitric oxide free radical production at 100 ug/mL after 150 mins by Griess method relative to control; procedure, shortened: as §2
[9] = system: Radical scavenging activity; assay: Antioxidant activity assessed as inhibition of DPPH free radical production at 75 ug/mL after 30 mins by spectrophotometric analysis relative to control; procedure, shortened: as §3
[10] = Antioxidant activity assessed as inhibition of nitric oxide free radical production at 75 ug/mL after 150 mins by Griess method relative to control; procedure, shortened: as §2
[11] = Antioxidant activity assessed as inhibition of H2O2 radical scavenging activity at 50 ug/mL by spectrophotometric analysis relative to control; procedure, shortened: as §1
[12] = system: Radical scavenging activity; assay: Antioxidant activity assessed as inhibition of DPPH free radical production at 25 ug/mL after 30 mins by spectrophotometric analysis relative to control; procedure, shortened: as §3
[13] = system: Radical scavenging activity; assay: Antioxidant activity assessed as inhibition of DPPH free radical production at 50 ug/mL after 30 mins by spectrophotometric analysis relative to control; procedure, shortened: as §3
[14] = Antioxidant activity assessed as inhibition of H2O2 radical scavenging activity at 75 ug/mL by spectrophotometric analysis relative to control; procedure, shortened: as §1
[15] = system: Radical scavenging activity; assay: Antioxidant activity assessed as inhibition of DPPH free radical production at 100 ug/mL after 30 mins by spectrophotometric analysis relative to control; procedure, shortened: as §3

SMILES	inhibition [1] [%]	inhibition [2] [%]	IC50 [3] [µg/mL]	IC50 [4] [µg/mL]	IC50 [5] [µg/mL]	inhibition [6] [%]	inhibition [7] [%]	inhibition [8] [%]	inhibition [9] [%]	inhibition [10] [%]	inhibition [11] [%]	inhibition [12] [%]	inhibition [13] [%]	inhibition [14] [%]	inhibition [15] [%]
Cc1c(-c2nnc(-c3ccccc3)o2)sc2ncnc(Nc3ccc(F)cc3)c12	74.2	78.1	17.25 (≈ 42.8 µM)	17.1 (≈ 42.4 µM)	18.85 (≈ 46.7 µM)	73.1	66.3	84.9	78.4	82.4	69.5	72.5	75.8	71.7	83.1
O=C1O[C@H]([C@@H](O)CO)C(O)=C1O [ASCORBIC ACID]	86.6	86	15.11 (≈ 85.8 µM)	14.75 (≈ 83.7 µM)	16.35 (≈ 92.8 µM)	84.7	76.4	90.4	85.5	88.3	78.6	82.7	83.5	82.4	87.2
Cc1c(-c2nnc(-c3ccc(Cl)cc3)o2)sc2ncnc(Nc3ccc(F)cc3F)c12	79.7	83.3	16.35 (≈ 35.9 µM)	15.98 (≈ 35.1 µM)	18.26 (≈ 40.1 µM)	78.2	68.4	86.2	83.3	84.6	71.7	76.4	79.7	74.5	85.8
Cc1c(-c2nnc(-c3ccc([N+](=O)[O-])cc3)o2)sc2ncnc(Nc3ccc(F)c(Cl)c3)c12	53.6	56.5	25.69 (≈ 53.2 µM)	23.3 (≈ 48.3 µM)	27.76 (≈ 57.5 µM)	53.6	45	64.3	56.6	60	47.4	48.6	52.9	50.4	61.9
Cc1c(-c2nnc(-c3ccc(Cl)cc3)o2)sc2ncnc(Nc3ccc(F)cc3)c12	72.6	76.3	17.7 (≈ 40.4 µM)	17.39 (≈ 39.7 µM)	19.49 (≈ 44.5 µM)	71.8	64.1	83.6	77.8	79.7	67.4	70.6	74.2	69.8	81.9
Cc1c(-c2nnc(-c3ccc(Cl)cc3)o2)sc2ncnc(Nc3ccc(F)c(Cl)c3)c12	71.9	69.2	19.57 (≈ 41.4 µM)	19.41 (≈ 41.1 µM)	20.18 (≈ 42.7 µM)	64.4	61.9	79.5	71.5	74.7	64.5	63.9	67.9	68.2	76.6
Cc1c(-c2nnc(-c3ccccc3)o2)sc2ncnc(Nc3ccc(Cl)cc3)c12	71.6	74.8	18.03 (≈ 42.9 µM)	17.54 (≈ 41.8 µM)	20.47 (≈ 48.8 µM)	71.3	61.1	82.9	76.8	77.1	63.8	69.3	71.6	68.2	81.3
Cc1c(-c2nnc(-c3ccc([N+](=O)[O-])cc3)o2)sc2ncnc(Nc3ccc(F)cc3)c12	64.2	66.8	20.92 (≈ 46.7 µM)	20.14 (≈ 44.9 µM)	23.54 (≈ 52.5 µM)	62	53.1	73.9	68.9	70.9	56.6	59.7	64.5	60	72.2
Cc1c(-c2nnc(-c3ccc([N+](=O)[O-])cc3)o2)sc2ncnc(Nc3ccc(F)cc3F)c12	66.2	71.4	19.34 (≈ 41.5 µM)	19.66 (≈ 42.2 µM)	22.98 (≈ 49.3 µM)	63.6	54.4	79	73.9	76.2	58.1	64.6	69.5	62.8	77.8
Cc1c(-c2nnc(-c3ccccc3)o2)sc2ncnc(Nc3ccc(F)c(Cl)c3)c12	70.9	74.1	18.25 (≈ 41.7 µM)	17.14 (≈ 39.1 µM)	20.74 (≈ 47.4 µM)	72.9	60.3	82.4	74.9	78.2	63.5	68.5	72.8	67.8	79.2
Cc1c(-c2nnc(-c3ccccc3)o2)sc2ncnc(Nc3ccc(F)cc3F)c12	72.5	79.5	16.91 (≈ 40.1 µM)	16.61 (≈ 39.4 µM)	19.57 (≈ 46.4 µM)	75.2	63.9	85.4	79.6	82.6	65.5	73.9	77.4	69	83.8
Cc1c(-c2nnc(-c3ccc(Cl)cc3)o2)sc2ncnc(Nc3ccc(Cl)cc3)c12	69.8	70.6	19.31 (≈ 42.5 µM)	18.27 (≈ 40.2 µM)	21.22 (≈ 46.7 µM)	68.4	58.3	79.4	73.8	74.2	62.3	64.7	68.4	65.7	77.5
Cc1c(-c2nnc(-c3ccc([N+](=O)[O-])cc3)o2)sc2ncnc(Nc3ccc(Cl)cc3)c12	63.7	63.5	23.7 (≈ 51 µM)	20.49 (≈ 44.1 µM)	24.33 (≈ 52.3 µM)	61	51.4	72.4	61.4	67.6	54	52.7	58.2	58.1	67.8
